Measurements: ChEMBL document CHEMBL1155706, “Vertilecanins: new phenopicolinic acid analogues from Verticillium lecanii” (2001)
Calls of active or inactive are those of the source. The rule behind the calls is not given here.

What was measured:
[1] = test system: Helicoverpa zea; assay: Antiinsectan activity in Helicoverpa zea at 100 ppm; assay type: functional, organism-based
Procedure, shortened: (§1)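 Test material was mixed into the H. zea diet at the stated ppm level (100 or 1500 ppm). Activity was scored as the reduction in weight gain relative to controls.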

[2] = test system: Bacillus subtilis; assay: Antibacterial activity against Bacillus subtilis ATCC 6051 at 100 ug/disk by standard disk diffusion assay; assay type: functional
Procedure, shortened: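 Standard paper-disk diffusion test with 100 μg loaded per disk against B. subtilis ATCC 6051. Read-out is the diameter of the inhibition zone in mm.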

[3] = test system: Helicoverpa zea; assay: Antiinsectan activity in Helicoverpa zea assessed as reduction in weight gain at 1500 ppm relative to control; assay type: functional; design: scale not given: the % may be the effect or the level left; procedure, shortened: as §1

SMILES | Activity [1] | Activity [2] | Activity [3] [%] | zone of inhibition at 100 µg/disc ([2]; read-out: IZ) [mm]
COC(=O)CNC(=O)c1ccc(C(=O)c2ccccc2)cn1 | inactive | – | – | –
O=C(O)CCCCCC/C=C/CO | inactive | inactive | – | –
O=C(O)CNC(=O)c1ccc([C@H](O)c2ccccc2)cn1 | inactive | inactive | – | –
COC(=O)c1ccc([C@H](O)c2ccccc2)cn1 | inactive | – | – | –
O=C(O)/C=C/CCCCCCC(=O)O | inactive | – | – | –
COC(=O)CNC(=O)c1ccc([C@H](O)c2ccccc2)cn1 | inactive | – | – | –
O=C(O)c1ccc([C@H](O)c2ccccc2)cn1 [VERTILECANIN A] | inactive | – | 49 | 8
